Reference: article PMC9290801 (Journal of Clinical Pharmacology, 2021)
Where two headings read alike, the source gives them in different places.

Assays:
P‐glycoprotein (P‐gp) = assay: P-gp transport kinetics; assay type: in vitro ADME
Method in brief: (§1)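 Intestinal P-gp kinetics were estimated by the Troutman–Thakker approach, assuming one-site saturable Michaelis–Menten kinetics, with intrinsic clearance derived from Jmax and Km. The values were placed at the intestinal apical site (ADAM absorption, minimal PBPK) and at the hepatic canalicular site (full PBPK, tissue:plasma Kp 0.4).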

P-glycoprotein (P-gp) = assay: P-gp transport kinetics; assay type: in vitro ADME; conditions: not told
Method in brief: as §1

[1] = cited from earlier work
[2] = coadministration with rifampicin vs selumetinib alone; cited from earlier work
CYP3A = CYP3A contribution to selumetinib clearance; parameters: species or system human
[3] = adults with solid tumors; cited from earlier work
[4] = cited from earlier work; remark: listed apart in the source
[5] = single oral dose, healthy adult subjects; cited from earlier work
[6] = Physicochemical parameters
[7] = Blood-to-plasma ratio and plasma protein binding; assay type: in vitro ADME
[8] = cited from earlier work; remark: listed apart in the source
CYP2C19 = CYP2C19 contribution to selumetinib clearance; parameters: species or system human
[9] = Madin-Darby Canine Kidney II permeability measurement; assay type: in vitro ADME; conditions: dog, MDCK
[10] = PBPK model absorption/distribution input parameters; parameters: species or system human; conditions: Estimated based on observed Cmax and PK profile (Study NCT02093728)
Method in brief: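 Minimal 4-compartment PBPK model in Simcyp v17 with first-order absorption and a single adjusting compartment (intercompartmental clearance 8 L/h, from a population PK model). Compartment volume was fitted to observed Cmax and profile from a healthy-volunteer trial: 10 × 10 virtual subjects aged 18–44 years given a single oral 25 mg dose.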

SMILES: Cn1cnc2c(F)c(Nc3ccc(Br)cc3Cl)c(C(=O)NOCCO)cc21 [selumetinib]
- maximal carrier‐mediated flux (Jmax) (P‐glycoprotein (P‐gp); estimated, one‐site Michaelis‐Menten saturable kinetics): 9.9 pmol/min
- P‐gp intrinsic clearance (P‐glycoprotein (P‐gp); from Jmax and Km): 0.62 µL/min
- Km (P-glycoprotein (P-gp)): 15.8 µM
- fraction of absorption (Oral dose → First pass) ([1]; oral dose): > 71%
- dose eliminated as unchanged in urine ([1]; renal elimination): < 1 % of dose
- decrease in AUC [2]: 51%
- reduction in Cmax [2]: 26%
- CYP3A CLint (CYP3A; Retrograde from CLpo 19.6 L/h, fm 25%): 0.568 µL/min/pmol
- fm (fraction metabolized) by CYP3A (CYP3A; assigned according to DDI study with itraconazole): 25%
- maximum tolerated dose [3]: 75 mg
- observed exposure (AUC from time 0 to 12 hours) ([4]; SPRINT phase 2 cohort, 25 mg/m^2): 2009 ng·h/mL
- maximum tolerated dose ([4]; pediatric SPRINT phase 1, twice daily): 25 mg/m^2
- terminal elimination half‐life ([4]; pediatric patients, single oral dose): ≈ 6 hours
- absolute (oral) bioavailability [5]: 62%
- logP [6]: 3.88
- B:P (blood‐to‐plasma ratio) ([7]; Report KPJ003): 0.625
- fraction unbound ([7]; plasma): 0.016
- Observed geomean AUC (CV%) ([8]; 25 mg dose+fluconazole): 1770 ng·h/mL
- Observed geomean AUC (CV%) ([8]; 25 mg dose+itraconazole): 1760 ng·h/mL
- Observed geomean AUC (CV%) ([8]; 25 mg single oral dose alone, healthy volunteers): 1180 ng·h/mL
- CYP2C19 CLint (CYP2C19; Retrograde from CLpo 19.6 L/h, fm 15%): 3.335 µL/min/pmol
- fm (fraction metabolized) by CYP2C19 (CYP2C19; assigned according to DDI study with fluconazole): 15%
- Papp [9]: 37.7 ×10⁻⁶ cm/s
- Vsac (volume of single adjusting compartment) [10]: 1 L/kg
